The list is not random: actives were taken first. Their share in the collection is about 2.8%.
NPY-Y2 antag = NPY-Y2 receptor antagonists, primary screen, cell-based | NPY-Y2 expressing cells, antagonist mode | inhibition, % at 2.7 µM | 140,000 compounds, 0.99% hits | AID 793, 2007; in the data active = inhibition above about 17%;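 also: 0% = vehicle with agonist challenge and 100% = reference antagonist with challenge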
NPY-Y2 PAM-ag = NPY-Y2 potentiators or agonists, primary screen, cell-based. AID 1359, 2008. activation, % at 3.6 µM. cells expressing NPY-Y2, potentiator/agonist read-out. 220,000 compounds, 0.45% hits; in the data active = activation above about 27%;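 also: cells stimulated with NPY near EC25 plus isoproterenol at EC100; 0% = vehicle plus submaximal agonist and 100% = vehicle plus saturating agonist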
NPY-Y1 PAM-ag = NPY-Y1 receptor potentiators or agonists, primary screen, cell-based | Neuropeptide Y receptor type 1 (Homo sapiens), P25929 | NPY-Y1 expressing cells, potentiator/agonist activation | activation, % at 3.6 µM | 220,000 compounds, 0.37% hits | AID 1304, 2008; in the data active = activation above about 33%, passing the limit was not always enough;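 also: cells stimulated with NPY at EC10 then isoproterenol at EC100; 0% = low agonist plus stimulus and 100% = saturating agonist plus stimulus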
Mdm2 ligase inh = MDM2-luciferase reporter signal enhancers, primary screen, MDM2 E3 ligase inhibitor project, cell-based, luminescence, 1536-well | cell-based MDM2 ubiquitination luciferase reporter, 2 h; 0 = plate control, 100 = twice control, blank-subtracted | signal enhancement, % at 5 µM | 210,000 compounds, 0.11% hits | AID 1230, 2008;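 active = signal enhancement of 30% or more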;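 also: luminescence tracks abundance of the self-degrading MDM2-luciferase fusion protein; higher signal means inhibition of MDM2 E3 ligase activity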
Target sequence (Q00987 whole entry, looked up, the tested form may be a part): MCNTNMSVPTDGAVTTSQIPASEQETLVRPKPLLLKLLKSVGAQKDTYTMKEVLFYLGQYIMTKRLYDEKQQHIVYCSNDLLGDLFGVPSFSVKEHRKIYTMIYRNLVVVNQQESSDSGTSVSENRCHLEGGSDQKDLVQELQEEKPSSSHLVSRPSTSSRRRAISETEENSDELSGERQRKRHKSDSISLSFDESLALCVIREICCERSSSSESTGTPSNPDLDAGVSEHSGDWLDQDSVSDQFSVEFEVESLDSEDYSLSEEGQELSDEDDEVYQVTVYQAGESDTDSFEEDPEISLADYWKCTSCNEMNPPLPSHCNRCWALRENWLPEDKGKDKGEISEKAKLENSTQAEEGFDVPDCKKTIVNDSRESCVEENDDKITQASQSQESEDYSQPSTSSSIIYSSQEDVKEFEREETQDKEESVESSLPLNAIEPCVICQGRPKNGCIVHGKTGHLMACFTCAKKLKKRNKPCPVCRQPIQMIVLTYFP
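test system = mammalian cells stably expressing self-ubiquitinating, self-degrading MDM2 E3–luciferase fusion | quantity = 2000 cells/well | incubation = cell settling 4 h, compound treatment 2 h, both 37 °C | signal = luminescence with SteadyLite reagent, 15 min at room temperature | evaluation = % enhancement relative to plate controls after blank subtraction | benchmarks = plate controls and plate blanks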
Measles CPE = compounds protecting cells from measles virus cytopathic effect, primary screen, measles RdRp inhibitor project, single point, MLSMR library, absorbance; Measles virus-infected cells, CPE protection; protection (pct of control), % at 4 µM; 140,000 compounds, 1.5% hits; in the data active = protection mostly above about 24%, no sharp cut-off; inactive = mostly below about 26%
NPY Y1 blocker = NPY-Y1 receptor antagonists, primary screen, cell-based; inhibition, % at 3.6 µM; 200,000 compounds, 1% hits; Neuropeptide Y receptor type 1 (Homo sapiens), P25929; HEK293-CNG Y1 cells, membrane potential fluorescence; NPY at EC95, then isoproterenol;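 active = inhibition above the campaign mean inhibition of all tested compounds plus 3 SD, cut at about 20% in these data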;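 also: 0% = DMSO wells given NPY plus isoproterenol and 100% = isoproterenol alone without NPY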
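material = HEK293 cells with Y1 receptor plus CNG channel | also added = NPY 25 nM then isoproterenol 1 µM plus Ro 20-1724 25 µM | schedule = dye 3 h, compound 60 min room temperature, stimulation 45 min | measured by = membrane potential fluorescence | benchmarks = high control isoproterenol alone, low control NPY with isoproterenol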
* = called active by the depositor.

For COC(=O)COc1ccc(NS(=O)(=O)c2cccc([N+](=O)[O-])c2)cc1 the results were NPY-Y2 PAM-ag 48*, NPY-Y1 PAM-ag 35*, Mdm2 ligase inh -8 and NPY Y1 blocker -2.
Screening C=CCOC(=O)c1sc(NC(=O)c2ccc(OC)cc2)nc1C returned NPY-Y2 PAM-ag 3, NPY-Y1 PAM-ag 0, Mdm2 ligase inh -7 and NPY Y1 blocker 0.
Screening O=C(CN(C(=O)C1CSC(=O)C1)c1ccccc1F)NCc1ccc2c(c1)OCO2 (stereo unspecified) returned NPY-Y2 antag 2, NPY-Y2 PAM-ag -6, NPY-Y1 PAM-ag -6, Mdm2 ligase inh -16, Measles CPE 63* and NPY Y1 blocker -3.
CC(=O)Nc1ccc(S(=O)(=O)NCCCN2CCN(Cc3ccccc3)CC2)cc1Cl was read as NPY-Y2 PAM-ag -23, NPY-Y1 PAM-ag -9 and Mdm2 ligase inh -12.
`CN(C)c1ccc(C(=O)c2ccccc2)cc1` gave NPY-Y2 antag 1, NPY-Y2 PAM-ag 3, NPY-Y1 PAM-ag 4, Mdm2 ligase inh -1, Measles CPE 44* and NPY Y1 blocker 0.
`Cc1ccc(C(=O)NNC(=O)CSc2n[nH]c(-c3cccnc3)n2)cc1` gave NPY-Y2 PAM-ag -14, NPY-Y1 PAM-ag -1, Mdm2 ligase inh -4 and NPY Y1 blocker -6.
CC(C)N(Cc1nc(-c2ccccc2)no1)C(=O)c1ccc2c(c1)OCO2 was read as NPY-Y2 antag 7, NPY-Y2 PAM-ag -15, NPY-Y1 PAM-ag -37, Mdm2 ligase inh -22, Measles CPE 15 and NPY Y1 blocker 7.
Screening O=C(Oc1ccc(Nc2ncnc3ccccc23)cc1)c1cccnc1 returned NPY-Y2 PAM-ag -1, NPY-Y1 PAM-ag -3, Mdm2 ligase inh -4 and NPY Y1 blocker 8.
COC(=O)c1[nH]c2ccccc2c1NC(=O)CN1CCN(C/C=C/c2ccccc2)CC1 was read as NPY-Y2 antag 5, NPY-Y2 PAM-ag 7, NPY-Y1 PAM-ag -25, Mdm2 ligase inh -14, Measles CPE 6 and NPY Y1 blocker 2.
O=C(CCNc1cc(Cl)cc(Cl)c1)c1cccs1 was read as NPY-Y2 antag 3, NPY-Y2 PAM-ag -13, NPY-Y1 PAM-ag -2, Mdm2 ligase inh -7, Measles CPE 45* and NPY Y1 blocker 6.
Screening COc1cc(/C=N/NC(=O)CCN2CCN(C(c3ccccc3)c3ccccc3)CC2)ccc1O returned NPY-Y2 antag 4, NPY-Y2 PAM-ag 23, NPY-Y1 PAM-ag 33, Mdm2 ligase inh -7, Measles CPE 28* and NPY Y1 blocker 0.
Screening COc1cc(/C=N\n2nnnc2N)ccc1OCc1ccc(F)cc1 returned NPY-Y2 antag 6, NPY-Y2 PAM-ag -21, NPY-Y1 PAM-ag -23, Mdm2 ligase inh -9, Measles CPE 60* and NPY Y1 blocker 9.
`OCCCNc1nc(-c2ccccc2)nc2c1oc1ccccc12` gave NPY-Y2 PAM-ag 16, NPY-Y1 PAM-ag 7 and Mdm2 ligase inh 1.
COc1ccc(/C=N/NC(=O)c2sccc2OCc2ccc(F)cc2)cc1OC was read as NPY-Y2 antag 26*, NPY-Y2 PAM-ag -27, NPY-Y1 PAM-ag -21, Mdm2 ligase inh -31, Measles CPE 6 and NPY Y1 blocker 12.
Screening CCOC(=O)CSc1ccc(C(=O)Nc2ccc(Cl)cc2)cn1 returned NPY-Y2 PAM-ag -1, NPY-Y1 PAM-ag -11, Mdm2 ligase inh -9 and NPY Y1 blocker 0.
Cc1ccc2nc(N3C(=O)C(O)=C(C(=O)c4ccco4)C3c3cccs3)sc2c1 (stereo unspecified) was read as NPY-Y2 antag 19*, NPY-Y2 PAM-ag -20, NPY-Y1 PAM-ag -32, Mdm2 ligase inh -3, Measles CPE 7 and NPY Y1 blocker 37*.
Screening CCOC(=O)c1sc(-c2ccccc2)cc1NC(=O)Nc1ccc([N+](=O)[O-])cc1 returned NPY-Y2 antag 0, NPY-Y2 PAM-ag -7, NPY-Y1 PAM-ag -10, Mdm2 ligase inh -6, Measles CPE 4 and NPY Y1 blocker -4.
`Cc1ccc2oc(C(Cl)(Cl)Cl)cc(=O)c2c1` gave NPY-Y2 antag 1, NPY-Y2 PAM-ag 15, NPY-Y1 PAM-ag -10, Mdm2 ligase inh -1, Measles CPE 4 and NPY Y1 blocker 6.
For O=C(COC(=O)c1cc2ccccc2oc1=O)Nc1ccc(F)cc1F the results were NPY-Y2 PAM-ag 5, NPY-Y1 PAM-ag -12 and Mdm2 ligase inh -18.
Screening COc1ccc(N2CCN(C(=O)NC3CC(=O)N(c4ccc(OC)cc4)C3)CC2)cc1 (stereo unspecified) returned NPY-Y2 PAM-ag 0, NPY-Y1 PAM-ag 3, Mdm2 ligase inh -13 and NPY Y1 blocker -6.
Cc1nnn(C23CC4CC(CC(C(=O)NN)(C4)C2)C3)n1 was read as NPY-Y2 antag 4, NPY-Y2 PAM-ag 1, NPY-Y1 PAM-ag 9, Mdm2 ligase inh -4, Measles CPE 33* and NPY Y1 blocker -2.
Screening Cc1cc(/C=N/n2cnnc2)c(C)n1-c1ccc(OCc2ccc(Cl)cc2)cc1 returned NPY-Y2 antag 10, NPY-Y2 PAM-ag 19, NPY-Y1 PAM-ag 14, Mdm2 ligase inh -16, Measles CPE 48* and NPY Y1 blocker -1.
For CCN(CC)c1ccc(NC(=O)COC(=O)c2ccc3ccccc3n2)cc1 the results were NPY-Y2 antag 1, NPY-Y2 PAM-ag -8, NPY-Y1 PAM-ag -8, Mdm2 ligase inh -19, Measles CPE 31 and NPY Y1 blocker 1.
Screening Cc1ccccc1OCC(O)CN1CCN(CCN2C(=O)c3cccc4cccc(c34)C2=O)CC1 (stereo unspecified) returned NPY-Y2 antag 4, NPY-Y2 PAM-ag 11, NPY-Y1 PAM-ag 13, Mdm2 ligase inh -6, Measles CPE 21 and NPY Y1 blocker 5.
CC1Nc2nc(NC(=O)C(C)(C)C)[nH]c(=O)c2N(C)C1C (stereo unspecified) was read as NPY-Y2 antag 1, NPY-Y2 PAM-ag 9, NPY-Y1 PAM-ag -11, Mdm2 ligase inh -4, Measles CPE 73* and NPY Y1 blocker 3.
`CCC(=O)Nc1c(C#N)c2nc3ccccc3nc2n1C1CCCCC1` gave NPY-Y2 antag 3, NPY-Y2 PAM-ag -4, NPY-Y1 PAM-ag -22, Mdm2 ligase inh -5, Measles CPE -2 and NPY Y1 blocker 6.
Screening O=S(=O)(NCC1CCCO1)c1ccc(S(=O)(=O)N(Cc2ccc(F)cc2)Cc2ccco2)cc1 (stereo unspecified) returned NPY-Y2 antag 0, NPY-Y2 PAM-ag 5, NPY-Y1 PAM-ag -7, Mdm2 ligase inh 4, Measles CPE 5 and NPY Y1 blocker 1.
